≈ marks a conversion by molar mass, not a printed value. Read-outs that look alike come from different tables or passages of the source.
Columns and labels:
[1] = Metabolite profile in liver microsomes; format: in vitro ADME
[2] = test system: CYP2C19, CYP2D6, CYP3A4, UGT2B4, and UGT2B7; assay: Inhibition of CYP and UGT enzymes; format: in vitro ADME; conditions: at therapeutic concentration ranges; data on file
[3] = format: in vivo, human; conditions: for CL/F / Fe0‐12h (fraction excreted in urine) / Accumulation ratio (based on AUCτ): geometric mean (geometric CV%); for Tmax: human, plasma, oral, range
Solubility in water = format: physicochemical
[4] = Plasma and urine pharmacokinetics, part I SAD study; format: in vivo, human; conditions: for CL/F / Fe0‐72h (fraction excreted in urine): geometric mean (geometric CV%)
How it was run: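 Healthy adults randomized 6:2 to oral test compound or placebo (n = 8/cohort), fasted ≥10 h, no food ≥4 h postdose. Solution given as 150 mL in diluted Ora-Sweet plus 90 mL water rinse. Plasma sampled predose to 72 h. UHPLC-MS/MS with deuterated internal standard; plasma 2.5–1000 μg/L (LLOQ 2.5), urine 2–800 μg/L (LLOQ 2.0). Noncompartmental analysis; power-model ln-regression of Cmax/AUC on dose, slope with 90% CI.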

[5] = In vitro Caco-2 permeability; format: in vitro ADME; conditions: human
monkeys = assay: Multiple-dose toxicity study up to 28 days in monkeys; format: in vivo
Pro‐C3 = assay: Serum PD biomarker Pro-C3; format: in vivo, human; conditions: MAD; statistically significant after a single dose but not after multiple doses
How it was run: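 Oral tablets b.i.d. for 14 days (morning only day 14), 25–200 mg, in healthy adults randomized 6:2 versus placebo. Morning doses followed ≥10 h fasting; other doses came ≥1 h after a meal. Serum drawn predose and 2, 4, 6, 12 h after day 1 morning dose, day 2/7 predose, and predose to 72 h after day 14 dose. Pro-C3 measured by validated ELISA; AUEC0‑12h computed.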

[6] = MAD day 1, single 100 mg tablet
[7] = MAD day 1, single 200 mg tablet
[8] = MAD day 14, 50 mg tablet b.i.d.
[9] = MAD day 14, 100 mg tablet b.i.d.
[10] = MAD day 14, 200 mg tablet b.i.d.

O[C@H]1CCCN[C@@H]1CCCn1cnc2c(Cl)c(Cl)ccc21 [Bersiporocin]
number of metabolites identified [1]: 21 | inhibition of CYP and UGT enzymes [2]: did not inhibit | dose adjusted plasma exposure, CYP2D6 poor metabolizer compared to the median value in other phenotypes ([3]; MAD): six‐ to nine‐fold higher | CL/F ([3]; MAD day 1, single 25 mg tablet): 175.57 (70.55) L/h | Fe0‐12h (fraction excreted in urine) ([3]; MAD day 1, single 25 mg tablet): 6.23 (44.75) % | CL/F ([3]; MAD day 1, single 50 mg tablet): 292.89 (26.44) L/h | Fe0‐12h (fraction excreted in urine) ([3]; MAD day 1, single 50 mg tablet): 6.09 (95.30) % | CL/F [3, 6]: 261.98 (49.54) L/h | Fe0‐12h (fraction excreted in urine) [3, 6]: 8.20 (27.21) % | CL/F [3, 7]: 266.78 (18.62) L/h | Fe0‐12h (fraction excreted in urine) [3, 7]: 8.44 (50.39) % | Accumulation ratio (based on AUCτ) ([3]; MAD day 14, 25 mg tablet b.i.d.): 1.94 (26.34) | Accumulation ratio (based on AUCτ) [3, 8]: 2.33 (31.42) | Fe0‐12h (fraction excreted in urine) [3, 8]: 6.09 (95.30) % | Accumulation ratio (based on AUCτ) [3, 9]: 1.88 (35.07) | Fe0‐12h (fraction excreted in urine) [3, 9]: 8.20 (27.21) % | Accumulation ratio (based on AUCτ) [3, 10]: 3.75 (36.01) | Fe0‐12h (fraction excreted in urine) [3, 10]: 8.44 (50.39) % | increase of AUC ([3]; MAD, 100 to 200 mg dose group): more than four‐folds | dose dependence of plasma concentration ([3]; MAD, enteric coated tablet, after single and multiple doses): dose‐proportional manner | time to steady‐state of plasma concentration ([3]; MAD, enteric coated tablet, first Helmert contrast with p > 0.05): 2 days | Tmax ([3]; median T max after a single dose, MAD, single dose): 2.5 to 6 h | Tmax ([3]; median T max,ss, MAD, multiple doses): 2 to 6 h | solubility (Solubility in water): 19.6 mg/mL (≈ 59.6 mM) | CL/F ([4]; SAD single 100 mg capsule): 156.48 (58.10) L/h | Fe0‐72h (fraction excreted in urine) ([4]; SAD single 100 mg capsule): 10.01 (45.08) % | CL/F ([4]; SAD single 100 mg solution): 340.72 (48.72) L/h | Fe0‐72h (fraction excreted in urine) ([4]; SAD single 100 mg solution): 7.59 (32.47) % | CL/F ([4]; SAD single 300 mg capsule): 196.59 (47.06) L/h | Fe0‐72h (fraction excreted in urine) ([4]; SAD single 300 mg capsule): 7.42 (43.31) % | CL/F ([4]; SAD single 500 mg tablet): 213.75 (53.27) L/h | Fe0‐72h (fraction excreted in urine) ([4]; SAD single 500 mg tablet): 42.18 (180.78) % | CL/F ([4]; SAD single 600 mg capsule): 312.07 (222.08) L/h | Fe0‐72h (fraction excreted in urine) ([4]; SAD single 600 mg capsule): 3.09 (341.55) % | half-life ([4]; human, plasma, oral, t 1/2, range, SAD, enteric coated capsule): 415 to 594 min | dose dependence of plasma concentration ([4]; single dose of enteric coated capsule): dose‐proportional manner | role of renal elimination ([4]; urine PK data from SAD or MAD): renal elimination was not the major clearance pathway | Papp [5]: 7.67 ± 1.06 ×10⁻⁶ cm/s | maximum recommended starting dose for a 60 kg adult (monkeys; calculated from NOAEL in monkeys, safety factor = 10): 154.8 mg | clinical observation in toxicity study (monkeys; monkeys, concluded not to be an adverse event, transient): vomiting was observed | mean AUEC0‐12h for serum Pro‐C3 compared to the placebo‐treated group (Pro‐C3): lower
